SMILES strings stand for the structures. Calls of active or inactive are those of the source. The rule behind the calls is not given here.

The test system of this experiment is Spodoptera litura. The experiment in a line: Antifeedant activity against Spodoptera litura in compound treated cork borer from fresh sweet potato leaves by Choice Leaf-Disk Bioassay. Format: functional. The method, boiled down:
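Partly eaten disks were photocopied and scanned to digital files, and each treated disk was measured against an intact disk. Antifeedant index (AFI) = % treated consumed/(% treated + % control consumed) × 100. The effective dose was taken as the midpoint between complete inhibition and no effect.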
The compound `COc1c(OC)c(O)c2c(=O)c(OC)c(-c3ccccc3)oc2c1OC` came in with an ED50 of 0.2 ×10⁻⁷ mol/cm2 and a pED50 of 7.7. With `COc1cc(O)c2c(=O)c(OC)c(-c3ccc(OC)c(OC)c3)oc2c1`, the ED50 result was “inactive”. For the compound `O=c1c(O)c(-c2ccc(O)c(O)c2)oc2cc(O)cc(O)c12`, the ED50 entry was “inactive”. With `COc1cc2oc(-c3ccccc3)c(OC)c(=O)c2c(O)c1O`, the ED50 is 0.25 ×10⁻⁷ mol/cm2 and the pED50 is recorded as 7.6.

In turn, `COc1ccc(-c2cc(=O)c3c(OC)c(OC)c(OC)c(OC)c3o2)cc1` [TANGERETIN] registered an ED50 of 2.8 ×10⁻⁷ mol/cm2 and a pED50 of 6.55.

In the case of `COc1cc(O)cc(O)c1C(=O)/C=C/c1ccc(O)cc1` [HELICHRYSETIN], the ED50 came out at 3.8 ×10⁻⁷ mol/cm2 and the pED50 is on record as 6.42. For `COc1ccc(-c2cc(=O)c3c(O)c(OC)c(OC)c(OC)c3o2)cc1` [GARDENIN B], in that order: 1.8 ×10⁻⁷ mol/cm2 and 6.74. In the case of `C=C(C)[C@H]1Cc2c(ccc3c2O[C@@H]2COc4cc(OC)c(OC)cc4[C@@H]2C3=O)O1` [ROTENONE], the ED50 is on record as 1.5 ×10⁻⁷ mol/cm2 and the pED50 is reported as 6.82.

The compound `COc1ccc(-c2oc3c(OC)c(OC)c(OC)c(O)c3c(=O)c2OC)cc1` [5-HYDROXYAURANETIN] yielded an ED50 of 1.1 ×10⁻⁷ mol/cm2 and a pED50 of 6.96. With `COc1ccc(/C=C/C(=O)c2c(O)cc(OC)cc2OC)cc1` [FLAVOKAWAIN A], the ED50 is 90 ×10⁻⁷ mol/cm2 and the pED50 is recorded as 5.05.

These data come from ChEMBL document CHEMBL3045478, “Insect antifeedant flavonoids from Gnaphalium affine D. Don” (2000).
